Assays:
[1] = Ratio of AUC (0 to 31 hrs) in Sprague-Dawley rat lung to AUC (0 to 31 hrs) in Sprague-Dawley rat plasma at 40 mg/kg, po administered as single dose; type: ADME, organism-based; parameters: dose 40 mg/kg, route oral
Procedure, shortened: (§1)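 Male specific-pathogen-free Sprague-Dawley rats (200–300 g), three per group, single gastric intubation at 2 ml/kg of a vitamin E TPGS–PEG 400 solution; food and water ad libitum. Plasma sampled 30 min to 31 h; tissues dissected from oral groups. LC-MS/MS (LLOQ 1 ng/ml plasma, 5 ng/g tissue); noncompartmental analysis; ratios from mean of three rats.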

[2] = Ratio of AUC (0 to 31 hrs) in Sprague-Dawley rat spleen to AUC (0 to 31 hrs) in Sprague-Dawley rat plasma at 40 mg/kg, po administered as single dose; type: ADME, organism-based; parameters: dose 40 mg/kg, route oral; procedure, shortened: as §1
[3] = Ratio of AUC (0 to 31 hrs) in Sprague-Dawley rat heart to AUC (0 to 31 hrs) in Sprague-Dawley rat plasma at 40 mg/kg, po administered as single dose; type: ADME, organism-based; parameters: dose 40 mg/kg, route oral; procedure, shortened: as §1
[4] = Ratio of AUC (0 to 31 hrs) in Sprague-Dawley rat thymus to AUC (0 to 31 hrs) in Sprague-Dawley rat plasma at 40 mg/kg, po administered as single dose; type: ADME, organism-based; parameters: dose 40 mg/kg, route oral; procedure, shortened: as §1
[5] = Tmax in Sprague-Dawley rat large intestine; type: ADME, tissue-based
Procedure, shortened: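 Male Sprague-Dawley rats given a single oral dose of 40 mg/kg in TPGS–PEG400, three per time point. Tissues dissected at times up to 31 h and measured by LC-MS/MS (LLOQ 5 ng/g).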

[6] = Inhibition of HCV 1a H77 NS3/4A protease using RetS1 as a substrate by fluorescence resonance energy transfer cleavage assay
Hepatitis C virus [7] = experiment: Inhibition of HCV 1b isolate con1 NS3/4A protease using RetS1 as a substrate by fluorescence resonance energy transfer cleavage assay
Cathepsin S = Cathepsin S (Homo sapiens, UniProt P25774); experiment: Inhibition of human cathepsin S in human JY cells assessed as p10 accumulation by fluorescence-based assay; type: cell-based
Cathepsin S, sequence (P25774 whole entry, the tested form may be a part): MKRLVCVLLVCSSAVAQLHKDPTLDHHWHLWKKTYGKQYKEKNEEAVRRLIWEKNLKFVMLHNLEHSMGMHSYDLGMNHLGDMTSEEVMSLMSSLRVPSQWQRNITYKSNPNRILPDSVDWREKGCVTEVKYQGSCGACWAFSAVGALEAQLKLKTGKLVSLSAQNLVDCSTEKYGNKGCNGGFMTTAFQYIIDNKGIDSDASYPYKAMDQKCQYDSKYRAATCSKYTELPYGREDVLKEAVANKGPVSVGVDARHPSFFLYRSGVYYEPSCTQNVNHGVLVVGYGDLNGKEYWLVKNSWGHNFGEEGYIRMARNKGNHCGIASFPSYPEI
Procedure, shortened: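 Cellular cathepsin S assay in the human JY B-cell line, read as invariant chain degradation (p10 fragment accumulation). Top concentration 10 μM.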

Hepatitis C virus [8] = experiment: Antiviral activity against Hepatitis C virus 1b infected in human HuH7 cells assessed as viral RNA level after 72 hrs by luciferase reporter gene assay; type: functional, organism-based, Hepacivirus hominis; conditions: genotype 1b, Huh-7, 72 h
Procedure, shortened: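 Huh7-Luc cells carrying a genotype 1b con1 subgenomic replicon (clone ET, firefly luciferase, adaptive mutations E1202G/T1280I/K1846T). 2,500 cells/well, serial dilutions, 0.5% DMSO final, no G418. Luciferase signal read after 72 h; EC50 taken from the dose-response curve relative to medium control.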

Hepatitis C virus [9] = experiment: Antiviral activity against Hepatitis C virus 1b infected in human HuH7 cells assessed as viral RNA level after 72 hrs by quantitative reverse transcriptase PCR; type: functional, organism-based, Hepacivirus hominis; conditions: genotype 1b, Huh-7, 72 h
Procedure, shortened: (§2)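 Replicon cells (Huh7-Luc at 3,000/well; con1b S2204I or 1a H77 P1496L/S2204I at 6,000/well) exposed to a dilution range for 72 h in 0.5% DMSO without G418. Lysates reverse transcribed 30 min at 42°C with an HCV 5′UTR primer and an RPL13A control. Inhibition from threshold-cycle difference versus mock; EC50 taken from the dose-response curve.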

Hepatitis C virus [10] = experiment: Antiviral activity against Hepatitis C virus 1b isolate con1 infected in human HuH7 cells assessed as viral RNA level after 72 hrs by quantitative reverse transcriptase PCR; type: functional, organism-based, Hepacivirus hominis; conditions: Con1, Huh-7, 72 h; procedure, shortened: as §2
Hepatitis C virus [11] = experiment: Antiviral activity against HCV 1a H77 infected in human HuH7 cells assessed as viral RNA level after 72 hrs by quantitative reverse transcriptase PCR; type: functional, organism-based, Hepacivirus hominis; conditions: genotype 1a H77, Huh-7, 72 h; procedure, shortened: as §2
[12] = Cytotoxicity against human HuH7 cells infected with Hepatitis C virus subtype 1b after 3 to 4 days by resazurin proliferation assay; type: cell-based, Huh-7
Procedure, shortened: (§3)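 Human cell lines in DMEM with 10% heat-inactivated FBS and 2 mM L-glutamine (replicon cells plus 0.75 mg/ml G418 in maintenance). Exposed to compound for 3 to 4 days; resazurin fluorescence read-out. CC50 from inhibition curves.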

[13] = Cytotoxicity against human HuH7 cells upto 42 uM after 3 to 4 days by resazurin proliferation assay; type: cell-based; conditions: huh-7; procedure, shortened: as §3
HepG2 = experiment: Cytotoxicity against human HepG2 cells upto 42 uM after 3 to 4 days by resazurin proliferation assay; type: cell-based; procedure, shortened: as §3
[14] = Cytotoxicity against human HEK293T cells upto 42 uM after 3 to 4 days by resazurin proliferation assay; type: cell-based; conditions: hek-293t; procedure, shortened: as §3
[15] = Cytotoxicity against human MT4 cells after 3 to 4 days by resazurin proliferation assay; type: cell-based; procedure, shortened: as §3
[16] = Cytotoxicity against human MRC5 cells after 3 to 4 days by resazurin proliferation assay; type: cell-based; procedure, shortened: as §3
[17] = Cytotoxicity against human Saos2 cells after 3 to 4 days by resazurin proliferation assay; type: cell-based, SAOS-2; procedure, shortened: as §3
[18] = Cytotoxicity against human HT1080 cells after 3 to 4 days by resazurin proliferation assay; type: cell-based, HT-1080; procedure, shortened: as §3
[19] = Cytotoxicity against staphylococcal enterotoxin B-stimulated human PBMC cells; type: cell-based
PBMC = experiment: Cytostatic activity against human PBMC cells assessed as incorporation of [3H]thymidine; type: ADME, cell-based; conditions: read-out: CS50 (the source's name)
Hepatitis C virus [20] = experiment: microbe, parasite or virus in culture
Hepatitis C virus [21] = experiment: microbe, parasite or virus in culture; remark: listed apart in the source
Hepatitis C virus [22] = experiment: microbe, parasite or virus in culture; remark: listed apart in the source
Hepatitis C virus [23] = experiment: microbe, parasite or virus in culture; remark: listed apart in the source

COc1ccc2c(O[C@@H]3C[C@H]4C(=O)N[C@]5(C(=O)NS(=O)(=O)C6CC6)C[C@H]5/C=C\CCCCN(C)C(=O)[C@@H]4C3)cc(-c3nc(C(C)C)cs3)nc2c1C [SIMEPREVIR]
Kp [1]: 0.5
Kp [2]: 0.3
Kp [3]: 0.5
Kp [4]: 0.5
Tmax [5]: 8 h
Ki [6]: 0.0005 µM
Ki (Hepatitis C virus [7]): 0.0004 µM
IC50 (Cathepsin S): 0.8 µM
EC50 (Hepatitis C virus [8]): 0.0081 µM
EC90 (Hepatitis C virus [8]): 0.0236 µM
EC50 (Hepatitis C virus [9]): 0.013 µM
EC90 (Hepatitis C virus [9]): 0.0287 µM
EC50 (Hepatitis C virus [10]): 0.0252 µM
EC90 (Hepatitis C virus [10]): 0.118 µM
EC50 (Hepatitis C virus [11]): 0.0284 µM
EC90 (Hepatitis C virus [11]): 0.12 µM
CC50 [12]: 47 µM
Activity [13]: Non-toxic
Activity (HepG2): Non-toxic
Activity [14]: Non-toxic
CC50 [15]: 16 µM
CC50 [16]: 16 µM
CC50 [17]: 16 µM
CC50 [18]: 16 µM
CC50 [19]: 33 µM
GI50 (PBMC): 10 µM
EC50 ratio (Hepatitis C virus [20]): 1.4
EC50 ratio (Hepatitis C virus [21]): 1.7
EC50 ratio (Hepatitis C virus [22]): 1.8
EC50 ratio (Hepatitis C virus [23]): 1.4

Source: ChEMBL document CHEMBL1671650, “In vitro activity and preclinical profile of TMC435350, a potent hepatitis C virus protease inhibitor” (Antimicrob Agents Chemother, 2009)
